Experimental data collected from several papers.
Lines come from different studies, so protocols differ.
Target: Serine/threonine-protein kinase MARK1 (MARK1, Homo sapiens, UniProt Q9P0L2)

CCCCN(CCCC)C(=O)CN1C[C@@H](c2cc(OC)c3c(c2)OCO3)[C@H](C(=O)O)[C@H]1CC(C)(C)CCC gave a remaining binding of 88.7% (cell-free assay; competition with immobilised ligand; 1 µM).
Cc1nn(CC(F)(F)F)cc1Nc1ncc(Br)c(NCCCNC(=O)C2CCC2)n1 gave a remaining activity of 8% (enzyme activity; inhibitor; radiometric; 1 µM).
C[C@@H](c1cccc(C#N)c1)n1cc(Cl)cc(C(N)=O)c1=N gave a remaining binding of 100% (cell-free assay; competition with immobilised ligand; 1 µM).
With CC/C(=N\NC(=O)NCc1cccc(O)c1)c1ccc(O)c(C)c1O the inhibition was -2.5% (enzyme activity; inhibitor; 0.1 µM).
With O=C1Nc2ccc(Cl)cc2C1=Cc1cc(Cl)c(O)c(Cl)c1 the remaining signal was 89.5% (cell-free assay; 0.5 µM).
For O=C(NCc1ncc(C(F)(F)F)cc1Cl)c1ccc2c(c1)C1(CCS(=O)(=O)CC1)[C@H](C1CC1)N2S(=O)(=O)c1ccc(F)cc1, the remaining binding was 100% (cell-free assay; competition with immobilised ligand; 1 µM).
For CS(=O)(=O)CCNCc1ccc(-c2ccc3ncnc(Nc4ccc(OCc5cccc(F)c5)c(Cl)c4)c3c2)o1, the remaining signal was 149% (cell-free assay; 0.5 µM).
Cc1ccc(NC(=O)c2ccc(C)c(C(F)(F)F)c2)cc1C#Cc1nn(C2CCC(O)CC2)c2ncnc(N)c12 (centres unmarked) gave a remaining signal of 94% (cell-free assay; 10 µM).
With FC(F)(F)Oc1cccc(-c2cnc3ccc(-c4ccncc4)nn23)c1 the activity vs control was 92% (enzyme activity; inhibitor; radiometric; 1 µM).
O=C(NCCCNc1nc(Nc2cccc(CN3CCOCC3)c2)ncc1C1CC1)C1CCC1 has a remaining activity of -5% (enzyme activity; inhibitor; radiometric; 1 µM).
For CC1=C(C#N)C(c2ccc3c(c2)c(NC(=O)c2ccccc2C)nn3C)C(C#N)=C(C)N1, the remaining binding was 100% (cell-free assay; competition with immobilised ligand; 1 µM).
NS(=O)(=O)c1ccc(CNc2nc(Nc3cccc(NC(=O)N4CCCC4)c3)ncc2Br)cc1 gave a remaining activity of 57% (enzyme activity; inhibitor; radiometric; 1 µM).
With Cc1ccc(Nc2nccc(N(C)c3ccc4c(C)n(C)nc4c3)n2)cc1S(N)(=O)=O the inhibition was 19% (enzyme activity; inhibitor; 0.3 µM).
Cc1nn(CC(F)(F)F)cc1Nc1ncc(C2CC2)c(NCCc2c[nH]cn2)n1 gave a remaining activity of 71% (enzyme activity; inhibitor; radiometric; 1 µM).
The remaining binding of CS(=O)(=O)NCC[C@H](NC(=O)c1cncc2c1cnn2-c1ccc(F)cc1)c1ccnc(S(C)(=O)=O)c1 is reported as 92% (cell-free assay; competition with immobilised ligand; 1 µM).
The remaining signal of C#Cc1cccc(Nc2ncnc3cc(OCCOC)c(OCCOC)cc23)c1 is reported as 130% (cell-free assay; 0.5 µM).
Nc1ncnc2occ(-c3ccc(NC(=O)Nc4cc(C(F)(F)F)ccc4F)cc3)c12 has a remaining signal of 34% (cell-free assay; inhibitor; 20 µM).
The inhibition of CNC(=O)c1cc(Oc2ccc(NC(=O)Nc3ccc(Cl)c(C(F)(F)F)c3)cc2)ccn1 is reported as 8% (enzyme activity; inhibitor; 10 µM).
The remaining activity of NS(=O)(=O)c1ccc(CNc2nc(Nc3cccc(NC(=O)N4CCCC4)c3)ncc2C2CC2)cc1 is reported as 94% (enzyme activity; inhibitor; radiometric; 1 µM).
CN(C)c1nccc(-c2cnn3ncccc23)n1 has a remaining binding of 96% (binding; 1 µM).
COc1cc2ncnc(Nc3ccc(Oc4ccccc4)cc3C)c2cc1OC gave an inhibition of 8% (enzyme activity; inhibitor; 1 µM).
For Cc1nn(CC(F)(F)F)cc1Nc1ncc(Br)c(NCCc2cnc[nH]2)n1, the remaining activity was 49% (enzyme activity; inhibitor; radiometric; 1 µM).
With CSc1nc(C)c(-c2ccnc(Nc3ccc(N4CCOCC4)cc3)c2)[nH]1 the inhibition was 20.1% (enzyme activity; inhibitor; 10 µM).
With Cc1cc(NC(=O)c2cccc3cc(-c4cccc5[nH]nc(N)c45)ccc23)ccc1F the activity vs control was 133% (enzyme activity; inhibitor; 0.1 µM).
O=C(Nc1cccc(Nc2ncc(Br)c(NCCc3cnc[nH]3)n2)c1)N1CCCC1 gave a remaining activity of -4% (enzyme activity; inhibitor; radiometric; 1 µM).
The remaining binding of CSc1cccnc1N1CCN(Cc2nc3ccccc3[nH]2)CC1 is reported as 100% (cell-free assay; competition with immobilised ligand; 1 µM).
With C[S+]([O-])c1ccc(-c2nc(-c3ccncc3)c(-c3ccc(F)cc3)[nH]2)cc1 (centres unmarked) the remaining signal was 105% (cell-free assay; 0.5 µM).
For CCN(CC)CCNC(=O)c1c(C)[nH]c(/C=C2\C(=O)Nc3ccc(F)cc32)c1C, the inhibition was 92% (enzyme activity; inhibitor; 10 µM).
For CCC(=O)N[C@H]1CC[C@@H](C(=O)N(C)c2ccc(-c3nc4ccccc4o3)cc2)C1, the remaining binding was 100% (cell-free assay; competition with immobilised ligand; 1 µM).
For COc1cc(/C=C/C(=O)CC(=O)/C=C/c2ccc(O)c(OC)c2)ccc1O, the activity vs control was 79% (enzyme activity; inhibitor; 1 µM).
The remaining binding of O=S(=O)(NC1CCC(c2cc(F)ccc2F)(S(=O)(=O)c2ccc(Cl)cc2)CC1)C(F)(F)F (centres unmarked) is reported as 100% (cell-free assay; competition with immobilised ligand; 1 µM).
For Cc1nn(CC(F)(F)F)cc1Nc1nccc(NCc2ccc(S(N)(=O)=O)cc2)n1, the remaining activity was 107% (enzyme activity; inhibitor; radiometric; 1 µM).
